Experimental data from ChEMBL document CHEMBL3352510, “Anti-Inflammatory Spirostanol and Furostanol Saponins from Solanum macaonense” (J Nat Prod, 2014).
pIC50: −log10 of the molar value. Active and inactive are the calls of the source. The calls are words filed in the database; no cut-off is given here.

Experiments:
Neutrophil [1] = test: Inhibition of FMLP/CB-stimulated superoxide production in human neutrophils preincubated for 5 mins before FMLP/CB treatment by spectrophotometry; type: functional, cell-based
In short: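 Neutrophils equilibrated with ferricytochrome c (0.5 mg/mL) and 1 mM Ca2+ at 37 °C for 2 min, treated with compound for 5 min, primed with cytochalasin B (1 μg/mL) for 3 min, then stimulated with FMLP 100 nM for 10 min. IC50 given as mean ± SEM, n = 3 or 4. Diphenyleneiodonium as positive control.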

[2] = Cytotoxicity against human neutrophils assessed as reduction in cell viability up to 10 uM by LDH release assay; type: cell-based; settings: neutrophil
In short: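 Neutrophils held in Ca2+-free HBSS, pH 7.4, at 4 °C before use. Compounds tested up to 10 μM. Membrane damage scored as LDH in cell-free medium, expressed as a percentage of total LDH release.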

Neutrophil [3] = test: Inhibition of FMLP/CB-stimulated elastase release in human neutrophils preincubated for 5 mins before FMLP/CB treatment using MeO-Suc-Ala-Ala-Pro-Val-pnitroanilide by spectrophotometry; type: functional, cell-based
In short: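 Neutrophils, after hypotonic lysis of erythrocytes, kept in Ca2+-free HBSS pH 7.4. Equilibrated 2 min at 37 °C with MeO-Suc-Ala-Ala-Pro-Val-p-nitroanilide (100 μM), given compound for 5 min, then activated with FMLP 100 nM plus cytochalasin B 0.5 μg/mL. Absorbance at 405 nm tracked continuously and expressed as percent of drug-free activated control. IC50 reported as mean ± SEM, n = 3 or 4. Sivelestat as positive control.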

[4] = Cytotoxicity against rat RBL2H3 cells assessed as reduction in cell viability by MTT assay; type: cell-based; settings: rbl-2h3
In short: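 Viability of RBL-2H3 cells by MTT, run alongside the degranulation assay. Cells cultured in DMEM/F12 with 10% FBS and exposed to compound at 0–64 μM.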

RBL-2H3 = test: Anti-inflammatory activity in rat RBL2H3 cells assessed as inhibition of beta-hexosaminidase release at 1 to 64 uM after 48 hrs by degranulation assay relative to control; type: functional, cell-based
In short: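 RBL-2H3 cells grown in DMEM/F12 with 10% FBS, seeded at 10^4 cells/well, exposed to compound (0, 1, 4, 16, 64 μM) for 48 h. Sensitized overnight with anti-DNP IgE ([…]), washed in Tyrode's buffer, then challenged with DNP-BSA (0.1 μg/mL) for 1 h. Reaction stopped on ice. Supernatant incubated 1 h with p-nitrophenyl-N-acetyl-D-glucosaminide (0.1 M, citrate buffer), stopped with bicarbonate, read at 405 nm. Release % = (sample − background)/(total lysate − background) × 100. Dexamethasone 100 nM as positive control.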

[5] = Antidegranulation activity in rat RBL2H3 cells assessed as inhibition of DNP-BSA-stimulated beta-hexosaminidase release

| Structure (SMILES) | pIC50 (Neutrophil [1]) | pIC50 (Neutrophil [3]) | further results |
| --- | --- | --- | --- |
| C[C@@H]1CC[C@@]2(OC1)O[C@H]1C[C@H]3[C@@H]4C[C@H](O[C@@H]5O[C@H](C)[C@@H](O)[C@H](O)[C@H]5O)[C@H]5C[C@@H](O)CC[C@]5(C)[C@H]4CC[C@]3(C)[C@H]1[C@@H]2C | 5.15 | 5.43 | Activity [2]: Non-toxic |
| C[C@@H]1CC[C@@]2(OC1)O[C@H]1C[C@H]3[C@@H]4C[C@H](O[C@@H]5O[C@H](CO)[C@@H](O)[C@H](O)[C@H]5O)[C@H]5C[C@@H](O)CC[C@]5(C)[C@H]4CC[C@]3(C)[C@H]1[C@@H]2C | < 5.00 | – | – |
| C[C@@H]1CC[C@@]2(OC1)O[C@H]1C[C@H]3[C@@H]4C[C@H](O)[C@H]5C[C@@H](O[C@@H]6O[C@H](CO)[C@@H](O[C@H]7O[C@@H](C)[C@H](O)[C@@H](O)[C@H]7O)[C@H](O)[C@H]6O[C@H]6O[C@@H](C)[C@H](O)[C@@H](O)[C@H]6O)CC[C@]5(C)[C@H]4CC[C@]3(C)[C@H]1[C@@H]2C | < 5.00 | – | – |
| C[C@H](CC[C@@]1(O)O[C@H]2C[C@H]3[C@@H]4C[C@H](O)[C@H]5C[C@@H](O[C@@H]6O[C@H](CO)[C@@H](O)[C@H](O)[C@H]6O[C@@H]6O[C@@H](C)[C@H](O)[C@@H](O)[C@H]6O)CC[C@]5(C)[C@H]4CC[C@]3(C)[C@H]2[C@@H]1C)CO[C@@H]1O[C@H](CO)[C@@H](O)[C@H](O)[C@H]1O | < 5.00 | – | – |
| C[C@H](CC[C@@]1(O)O[C@H]2C[C@H]3[C@@H]4C[C@H](O)[C@H]5C[C@@H](O[C@@H]6O[C@H](CO)[C@@H](O)[C@H](O)[C@H]6O)CC[C@]5(C)[C@H]4CC[C@]3(C)[C@H]2[C@@H]1C)CO[C@@H]1O[C@H](CO)[C@@H](O)[C@H](O)[C@H]1O | < 5.00 | – | – |
| C[C@H](CC[C@@]1(O)O[C@H]2C[C@H]3[C@@H]4C[C@H](O[C@@H]5O[C@H](C)[C@@H](O)[C@H](O[C@@H]6OC[C@@H](O)[C@H](O)[C@H]6O)[C@H]5O)[C@H]5C[C@@H](O)CC[C@]5(C)[C@H]4CC[C@]3(C)[C@H]2[C@@H]1C)CO[C@@H]1O[C@H](CO)[C@@H](O)[C@H](O)[C@H]1O | < 5.00 | – | – |
| c1ccc2c(c1)[I+]c1ccccc1-2 [DIPHENYLENEIODONIUM] | 6.10 | – | – |
| CC(C)(C)C(=O)Oc1ccc(S(=O)(=O)Nc2ccccc2C(=O)NCC(=O)O)cc1 [SIVELESTAT] | – | 4.30 | – |
| C[C@H](CC[C@@]1(O)O[C@H]2C[C@H]3[C@@H]4C[C@H](O[C@@H]5O[C@H](C)[C@@H](O)[C@H](O)[C@H]5O)[C@H]5C[C@@H](O[C@@H]6O[C@H](CO)[C@@H](O)[C@H](O)[C@H]6O)CC[C@]5(C)[C@H]4CC[C@]3(C)[C@H]2[C@@H]1C)CO[C@@H]1O[C@H](CO)[C@@H](O)[C@H](O)[C@H]1O | < 5.00 | – | – |
| C[C@@H]1CC[C@@]2(OC1)O[C@H]1C[C@H]3[C@@H]4C[C@H](O[C@@H]5O[C@H](C)[C@@H](O)[C@H](O[C@@H]6OC[C@@H](O)[C@H](O)[C@H]6O)[C@H]5O)[C@H]5C[C@@H](O)CC[C@]5(C)[C@H]4CC[C@]3(C)[C@H]1[C@@H]2C | 5.40 | 6.00 | – |
| CO[C@]1(CC[C@@H](C)CO[C@@H]2O[C@H](CO)[C@@H](O)[C@H](O)[C@H]2O)O[C@H]2C[C@H]3[C@@H]4C[C@H](O[C@@H]5OC[C@@H](O)[C@H](O[C@@H]6OC[C@@H](O)[C@H](O)[C@H]6O)[C@H]5O)[C@H]5C[C@@H](O)CC[C@]5(C)[C@H]4CC[C@]3(C)[C@H]2[C@@H]1C | < 5.00 | – | – |
| C[C@H](C/C=C1/O[C@H]2C[C@H]3[C@@H]4C[C@H](O[C@@H]5O[C@H](C)[C@@H](O)[C@H](O[C@@H]6OC[C@@H](O)[C@H](O)[C@H]6O)[C@H]5O)[C@H]5C[C@@H](O)CC[C@]5(C)[C@H]4CC[C@]3(C)[C@H]2[C@@]1(C)O)CO[C@@H]1O[C@H](CO)[C@@H](O)[C@H](O)[C@H]1O | < 5.00 | – | – |
| C[C@@H]1CC[C@@]2(OC1)O[C@H]1C[C@H]3[C@@H]4C[C@H](O[C@@H]5OC[C@@H](O)[C@H](O[C@@H]6OC[C@@H](O)[C@H](O)[C@H]6O)[C@H]5O)[C@H]5C[C@@H](O)CC[C@]5(C)[C@H]4CC[C@]3(C)[C@H]1[C@@H]2C | < 5.00 | 5.38 | Activity [4]: Active; Activity [2]: Non-toxic; Activity (RBL-2H3): inactive |
| CO[C@]1(CC[C@@H](C)CO[C@@H]2O[C@H](CO)[C@@H](O)[C@H](O)[C@H]2O)O[C@H]2C[C@H]3[C@@H]4C[C@H](O[C@@H]5O[C@H](C)[C@@H](O)[C@H](O[C@@H]6OC[C@@H](O)[C@H](O)[C@H]6O)[C@H]5O)[C@H]5C[C@@H](O)CC[C@]5(C)[C@H]4CC[C@]3(C)[C@H]2[C@@H]1C | < 5.00 | – | – |
| C[C@H]1CO[C@@]2(O[C@H]3C[C@H]4[C@@H]5C[C@H](O[C@@H]6O[C@H](C)[C@@H](O)[C@H](O[C@@H]7OC[C@@H](O)[C@H](O)[C@H]7O)[C@H]6O)[C@H]6C[C@@H](O)CC[C@]6(C)[C@H]5CC[C@]4(C)[C@H]3[C@@H]2C)[C@@H](O)C1 | < 5.00 | – | – |
| C[C@@H]1CC[C@@]2(OC1)O[C@H]1C[C@H]3[C@@H]4C[C@H](O)[C@H]5C[C@@H](O)CC[C@]5(C)[C@H]4CC[C@]3(C)[C@H]1[C@@H]2C [CHLOROGENIN] | 5.21 | < 5.00 | – |
| C[C@@H]1CC[C@@]2(OC1)O[C@H]1C[C@H]3[C@@H]4C[C@H](O[C@@H]5OC[C@@H](O)[C@H](O)[C@H]5O)[C@H]5C[C@@H](O)CC[C@]5(C)[C@H]4CC[C@]3(C)[C@H]1[C@@H]2C | 5.12 | 5.36 | Activity [2]: Non-toxic |
| C[C@@H]1CC[C@@]2(OC1)O[C@H]1C[C@H]3[C@@H]4C[C@H](O[C@@H]5O[C@H](C)[C@@H](O)[C@H](O)[C@H]5O)[C@H]5C[C@@H](O[C@@H]6O[C@H](CO)[C@@H](O)[C@H](O)[C@H]6O)CC[C@]5(C)[C@H]4CC[C@]3(C)[C@H]1[C@@H]2C | < 5.00 | – | – |
| CC1=C(CC[C@@H](C)CO[C@@H]2O[C@H](CO)[C@@H](O)[C@H](O)[C@H]2O)O[C@H]2C[C@H]3[C@@H]4C[C@H](O[C@@H]5O[C@H](C)[C@@H](O)[C@H](O[C@@H]6OC[C@@H](O)[C@H](O)[C@H]6O)[C@H]5O)[C@H]5C[C@@H](O)CC[C@]5(C)[C@H]4CC[C@]3(C)[C@@H]12 | < 5.00 | – | – |
| C[C@@H]1CC[C@@]2(OC1)O[C@H]1C[C@H]3[C@@H]4C[C@H](O[C@@H]5O[C@H](C)[C@@H](O)[C@H](O[C@@H]6OC[C@@H](O)[C@H](O)[C@H]6O)[C@H]5O)[C@H]5CC(=O)CC[C@]5(C)[C@H]4CC[C@]3(C)[C@H]1[C@@H]2C | < 5.00 | 5.49 | Activity [2]: Non-toxic; Activity (RBL-2H3): inactive; inhibition of degranulation [5]: > 90% |
| CC1=C(C(O)C[C@@H](C)CO[C@@H]2O[C@H](CO)[C@@H](O)[C@H](O)[C@H]2O)O[C@H]2C[C@H]3[C@@H]4C[C@H](O[C@@H]5O[C@H](C)[C@@H](O)[C@H](O[C@@H]6OC[C@@H](O)[C@H](O)[C@H]6O)[C@H]5O)[C@H]5C[C@@H](O)CC[C@]5(C)[C@H]4CC[C@]3(C)[C@@H]12 (stereo partly specified) | < 5.00 | – | – |
| CO[C@]1(CC[C@@H](C)CO[C@@H]2O[C@H](CO)[C@@H](O)[C@H](O)[C@H]2O)O[C@H]2C[C@H]3[C@@H]4C[C@H](O[C@@H]5O[C@H](C)[C@@H](O)[C@H](O[C@@H]6OC[C@@H](O)[C@H](O)[C@H]6O)[C@H]5O)[C@H]5CC(=O)CC[C@]5(C)[C@H]4CC[C@]3(C)[C@H]2[C@@H]1C | < 5.00 | – | – |
